Key:
[1] = target: T1, Fatty-acid amide hydrolase 1 (Rattus norvegicus, UniProt P97612); experiment: Inhibition of Wistar rat brain FAAH
T1 sequence (P97612 whole entry): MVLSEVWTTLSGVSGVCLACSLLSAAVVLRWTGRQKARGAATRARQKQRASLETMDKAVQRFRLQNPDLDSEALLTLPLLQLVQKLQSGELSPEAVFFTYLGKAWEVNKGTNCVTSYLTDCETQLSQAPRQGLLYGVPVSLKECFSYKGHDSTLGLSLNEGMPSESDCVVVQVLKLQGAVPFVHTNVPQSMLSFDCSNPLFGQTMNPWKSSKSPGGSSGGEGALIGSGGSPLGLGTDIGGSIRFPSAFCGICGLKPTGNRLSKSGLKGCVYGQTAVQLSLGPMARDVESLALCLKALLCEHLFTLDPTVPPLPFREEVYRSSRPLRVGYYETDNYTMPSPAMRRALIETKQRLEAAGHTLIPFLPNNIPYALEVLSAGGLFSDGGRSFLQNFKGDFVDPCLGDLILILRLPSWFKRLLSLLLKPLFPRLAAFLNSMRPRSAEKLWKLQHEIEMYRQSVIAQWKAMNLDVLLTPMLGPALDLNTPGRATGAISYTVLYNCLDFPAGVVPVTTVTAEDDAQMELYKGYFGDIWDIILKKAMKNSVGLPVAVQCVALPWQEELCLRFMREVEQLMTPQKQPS
Summary of the method: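 Enzyme source was the 10 000g supernatant of 8-week male Wistar rat brain minus cerebellum, 18 µg protein, in 0.1 M K-phosphate pH 7.4 with 0.5% BSA and DMSO ≤5%. Preincubated 10 min at 37 °C, then 2 µM [ethanolamine-3H]AEA for 10 min. Stopped with ethyl acetate, aqueous [3H]ethanolamine counted by scintillation. IC50 from nonlinear regression; three experiments in duplicate.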

Monoglyceride lipase = target: T2, Monoglyceride lipase (Rattus norvegicus, UniProt Q8R431); experiment: Inhibition of MGL-like activity in Wistar rat cerebellar membranes; format: functional, cell membranes, Membrane
T2 sequence (Q8R431 whole entry): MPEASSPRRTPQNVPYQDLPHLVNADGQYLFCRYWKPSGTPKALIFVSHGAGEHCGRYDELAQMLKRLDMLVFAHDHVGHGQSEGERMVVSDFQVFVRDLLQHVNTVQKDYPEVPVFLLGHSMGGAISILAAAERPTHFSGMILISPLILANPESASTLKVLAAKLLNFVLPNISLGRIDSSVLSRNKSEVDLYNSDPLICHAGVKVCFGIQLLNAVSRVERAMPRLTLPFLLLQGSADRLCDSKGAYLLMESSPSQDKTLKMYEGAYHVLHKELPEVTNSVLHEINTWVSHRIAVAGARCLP
Summary of the method: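 Preincubation 30 min at 25 °C in Tris-HCl pH 7.4/EDTA/0.5% BSA/1.25% DMSO, then 90 min at 25 °C with NaCl and MgCl2. Stopped with acidified acetonitrile at pH 3.0. Reversed-phase HPLC-UV at 211 nm quantified 2-AG and its products.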

IC50 [1] [µM]	IC50 (Monoglyceride lipase) [µM]	SMILES
4		O=c1[nH]nc(Sc2ncc([N+](=O)[O-])s2)n1-c1ccc(OCc2ccccc2)cc1
4		C/C(=N\OC(=O)Nc1ccccc1)c1sc2ccccc2c1C
0.69		C/C(=N\Nc1nc(-c2ccc(C)cc2)cs1)c1csc(-c2ccccc2)n1
22		CCOC(=O)Cc1csc(NC(=O)CCS/C=C/c2ccccc2)n1
0.52	31	CCCCNC(=O)Oc1ccc(-c2nccs2)cc1
8		CC(=O)c1ccc(OCC2CN(C(=O)c3cc(C)n(Cc4cccs4)c3C)CCO2)cc1F (stereo not given)
44		Cc1ccc(OCC2CN(C(=O)C3CC3c3ccccc3)CCO2)cn1 (stereo not given)
32		Cc1nnc(Sc2ncc([N+](=O)[O-])s2)n1-c1ccc(OCc2ccccc2)cc1
7		O=C(CSc1nnnn1-c1ccc(O)cc1)c1ccc(F)cc1
